Legend:
Assay type in all cases: functional
LNCaP [1] = assay: Inhibition of cell growth was determined in LNCaP cell line of Human prostate tumor using MTT assay, on day 6 after treatment; conditions: read-out: ID50 (the source's name)
Procedure, shortened: (§1)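 MTT growth assay on human prostate tumour cells seeded in microtitre plates and incubated overnight at 37 °C in humidified 95% air/5% CO₂. Diluted drug stocks were added to the middle 8 columns, with buffer controls in the outer columns. Each concentration was run in quadruplicate. ID₅₀ is the concentration giving 50% growth inhibition on day 6 of treatment.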

PC-3 = assay: Inhibition of cell growth was determined in PC-3 cell line of human prostate tumor using MTT assay, on day 6 after treatment; conditions: read-out: ID50 (the source's name); procedure, shortened: as §1
DU-145 = assay: Inhibition of cell growth was determined in DU145 cell line of human prostate tumor using MTT assay, on day 6 after treatment; conditions: read-out: ID50 (the source's name); procedure, shortened: as §1
DuPro = assay: Inhibition of cell growth was determined in DUPRO cell line of human prostate tumor using MTT assay, on day 6 after treatment; conditions: read-out: ID50 (the source's name); procedure, shortened: as §1
LNCaP [2] = assay: Inhibition of cell growth was determined in LNCaP cell line of human prostate tumor using MTT assay, on day 6 after treatment; conditions: 144 h, read-out: ID50 (the source's name); procedure, shortened: as §1

SMILES	IC50 (LNCaP [1]; Homo sapiens, LNCaP, 144 h) [nM]	IC50 (PC-3; Homo sapiens, PC-3, 144 h) [nM]	IC50 (DU-145; Homo sapiens, DU-145, 144 h) [nM]	other results
CCNC/C=C\CNC/C=C\CNCCCCNCC	690	> 31200		
CCNCCCCNCC#CCNCCCCNCC	2200			IC50 (PC-3; PC-3, 144 h): > 31200 nM; IC50 (DuPro; 144 h): 3200 nM
CCNCCCCNCc1ccccc1CNCCCCNCC	> 31200	> 31200		IC50 (DuPro; Homo sapiens, DuPro, 144 h): > 31200 nM
CCNC/C=C\CNC/C=C\CNC/C=C\CNCC	770			
CCNCCCCNCC1CC1CNCCCCNCC (stereo in doubt; 4)				IC50 (LNCaP [1]): 210 nM; IC50 (PC-3): 1600 nM; IC50 (DuPro): 59 nM; IC50 (DU-145): 16 nM
CCNCCCCNCC1CC1CNCCCCNCC (stereo in doubt; 7)	170	1400	20	
CCNCCCCNCC1CCC1CNCCCCNCC (stereo in doubt; 10)				IC50 (LNCaP [1]): 210 nM; IC50 (DuPro): 80 nM
CCNCCCCNCC1CCC1CNCCCCNCC (stereo in doubt; 13)		4700	21	IC50 (LNCaP [1]): 700 nM; IC50 (DuPro): 300 nM

The next lines start with results.

IC50 (LNCaP [1]; Homo sapiens, LNCaP, 144 h) [nM]	IC50 (PC-3; Homo sapiens, PC-3, 144 h) [nM]	IC50 (DU-145; Homo sapiens, DU-145, 144 h) [nM]	SMILES	other results
497		220	CCNCCCCNC/C=C/CNCCCCNCC	
210			CCNC/C=C\CNCCCCNCCCCNCC	
65	> 31200	30	CCNCCCCNC/C=C\CNCCCCNCC	
3000	700	130	CCNC/C=C\CNCCCCNC/C=C\CNCC	
	700	30	CCNCCCCNCCCCNCCCCNCC [DIETHYLHOMOSPERMINE]	IC50 (DuPro; Homo sapiens, DuPro, 144 h): 200 nM; IC50 (LNCaP [2]): 100 nM
